UPR CHOP act: activators of apoptotic CHOP UPR arm, primary screen, cell-based, CHO-CHOP luciferase reporter, luminescence, uHTS; UPR activation; percent of tunicamycin response over DMSO baseline; activation, % at 10 µM; 330,000 tested, 0.34% active; AID 449763, 2010;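 active means at 10 µM dose, activation of 40% or more, normalized to positive control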;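 further: 100% = tunicamycin at 10 µg/mL and 0% = DMSO alone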
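Evaluation: % reporter activation, DMSO baseline versus tunicamycin full activation; System: CHO-CHOP luciferase reporter cell line; Input: 500 cells/well; Incubation: 6 h compound treatment, 37 °C; Measured by: Steady-Glo luciferase luminescence; Dosing: one dose, 10 µM in 0.5% DMSO; Buffer or medium: F12 medium, 10% FBS; Benchmarks: positive tunicamycin 10 µg/mL, negative DMSO alone.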
ABHD5-PLIN5 inh: ABHD5-PLIN5 interaction inhibitors, primary screen, cell lysate, split luciferase complementation, luminescence; Split G. princeps luciferase complementation, 4 h; 360,000 tested, 0.78% active; Perilipin-5 (Homo sapiens) + 1-acylglycerol-3-phosphate O-acyltransferase ABHD5 (Homo …; inhibition, % at 4 µM; AID 602281, 2012;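 active means inhibition above the mean inhibition across every tested compound plus 3 SD, cut at about 22% in these data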;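 further: 0% = DMSO only wells and the 100% control is not disclosed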
XBP1 UPR activ: activators of adaptive XBP1 UPR arm, primary screen, cell-based, CHO-XBP1 luciferase reporter, luminescence, uHTS | 330,000 tested, 0.33% active | IRE1-XBP1 UPR activation; percent of tunicamycin response, DMSO as zero | activation, % at 20 µM;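 active means versus positive control, 20 µM dose yields 30% or more activation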;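 further: 100% = tunicamycin at 10 µg/mL and 0% = DMSO only wells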
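Signal: luciferase luminescence; Assay system: CHO-XBP1 luciferase reporter cells; Amount: one thousand reporter cells per well; Dosing: 20 µM single concentration, DMSO 1%; Benchmarks: high control tunicamycin 10 µg/mL final, low control DMSO vehicle only; Schedule: 6 h compound exposure at 37 °C, 5% CO2; Evaluation: percent activation relative to tunicamycin reference.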
Mdm2 MdmX PPI: inhibitors of human Mdm2-MdmX association, primary screen, cell-based, luminescence, split luciferase, SaOS-2, uHTS; inhibition, % at 8 µM; AID 485346, 2010; SaOS-2 split-luciferase Mdm2/MdmX complementation; Protein Mdm4 (Homo sapiens) + E3 ubiquitin-protein ligase Mdm2 (Homo sapiens), …; 330,000 tested, 3% active;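 active means inhibition of at least 50% at 8 µM in the primary screen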
Granule exo inh: LAMP-1 surface exposure blockers, TALL-104 cells – cell-based, flow cytometry, MLPCN library, primary screen. AID 651702, 2012. TALL-104 LAMP-1 surface exposure; cells stimulated with thapsigargin and PMA. 360,000 tested, 0.66% active. inhibition, % at 10 µM;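 active means inhibition above about 55%, limit read from the data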
Mdm2 MdmX conf: Mdm2-MdmX complex disruptors, retested hits, confirmation, luminescence, single concentration; shares compounds with Mdm2 MdmX PPI; Mdm2-MdmX binding, luminescent assay; inhibition, % at 8 µM; 10,000 tested, 55% active; in the data active means inhibition above about 40%
FLuc counter: full-length luciferase signal inhibition, confirmation, counter-screen for Mdm2/MdmX interaction inhibitor project, cell-based, single concentration, SaOS-2. shares compounds with Mdm2 MdmX PPI. SaOS-2 full-length luciferase counterscreen, luminescence. inhibition, % at 8 µM. 6,200 tested, 77% active. AID 504607, 2011;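 active means mean inhibition at 8 µM reaching about 37%, which flags the compound as non-specific, limit read from the data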;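 further: p53-null SaOS-2 cells with luciferase driven by a doxycycline-inducible promoter; compound on cells about two nights before reading with doxycycline added after day one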
Numbers without * were called inactive; nt = no result shown. Only some compounds are listed: those with a hit (about 4% of all), similar ones and a draw of the others.

SMILES	UPR CHOP act	ABHD5-PLIN5 inh	XBP1 UPR activ	Mdm2 MdmX PPI	Granule exo inh	Mdm2 MdmX conf	FLuc counter
Cc1ccc(/C=N/NC(=O)c2nnn(-c3nonc3N)c2CSc2ccccc2)cc1	2	0	1	7	4	nt	nt
COc1ccc(N2CCN(Cc3nc4scc(-c5ccccc5)c4c(=O)[nH]3)CC2)cc1	-2	9	-5	12	4	nt	nt
CC(=O)N1CCN(c2ccccc2NC(=O)c2cc3ccccc3o2)CC1	-1	16	-4	6	-3	nt	nt
CC1(C)CC(=O)C(C=NCCN2CCN(CCc3ccccc3)CC2)=C(O)C1	0	4	0	0	-1	nt	nt
COC(=O)c1ccccc1NC(=O)c1ccc(-c2ccc(Br)cc2)o1	11	-6	2	58*	2	62*	152*
C=CCCC(=O)Nc1nc(C)c(-c2csc(Nc3ccccc3OC)n2)s1	1	-22	2	60*	4	56*	56*
C=CCn1c(SCC(=O)N2CCOCC2)nc2sc(C)c(C)c2c1=O	1	-6	0	0	5	nt	nt
O=C(COc1ccc(-c2nnco2)cc1)Nc1ccc(F)c(Cl)c1	0	-3	-4	-6	0	nt	nt
CCOC(=O)/C=C/C(=O)Nc1ccc(S(=O)(=O)Nc2c(C)cc(C)cc2C)cc1	1	11	0	50*	-2	28	nt
COc1ccc(NC(=O)Cn2nnc(C(=O)Nc3ccc(F)c(Cl)c3)c2N)cc1OC	2	11	-3	66*	4	31	nt
COCCn1nnnc1C(c1cccc(C#N)c1)N1CCCCCC1 (centres undefined)	0	-3	1	-10	4	nt	nt
CN(C)S(=O)(=O)c1ccc(N2CCCC2)c(C(=O)Nc2nc(-c3cc(F)ccc3F)cs2)c1	0	-2	9	55*	-4	47*	48*
CCCC1=Nc2cc(C(=O)NCCN3CCOCC3)ccc2Sc2ccccc21	0	7	-2	4	-3	nt	nt
Cc1cccn(Cc2c(Cl)cccc2Cl)c1=O	1	4	1	13	12	nt	nt
COc1ccc(/C=N/Nc2cc(C)nc3ccc(OC)cc23)c(OC)c1	21	11	5	100*	52	99*	51*
N/C(=N\OC(=O)c1cccc(Br)c1)c1ccccc1	5	-1	-2	-51	0	nt	nt
Cc1cc(C(=O)OCC(=O)Nc2ccc(F)cc2[N+](=O)[O-])c2ccccc2n1	0	-2	-1	52*	0	51*	100*
Cc1nnc(NC(=O)C2CCN(S(=O)(=O)c3cc([N+](=O)[O-])ccc3Cl)CC2)o1	-2	-6	2	15	-4	nt	nt
C=CCC[C@H](Cc1ccc(F)cc1)C(=O)OC[C@H](Cc1c[nH]c2ccccc12)NC(=O)[C@@H](CC=C)CC(=O)N[C@H](CO)Cc1ccccc1	18	0	-1	85*	-6	29	nt
Nc1nonc1-c1nc2ccccc2n1CC(=O)Nc1ccccc1	-1	-3	-5	78*	-7	69*	25
O=C(Nc1ccc(S(=O)(=O)N2CCOCC2)cc1)c1cc(-c2cc(Cl)ccc2O)n[nH]1	1	8	9	87*	6	79*	39*
CC12CNCC(C)(CN(C(c3ccccc3)c3ccccc3)C1)C2	0	6	-4	96*	34	47*	63*
CN(CC(=O)Nc1ccccc1Br)C(=O)c1cccnc1Nc1cccc(C(F)(F)F)c1	0	-4	-2	56*	11	-3	nt
Cc1sc(NC(=O)CSc2nnc(COc3ccc(Cl)cc3)n2C)c(C#N)c1C	7	-8	1	52*	3	34	nt
O=C(Nc1nnc(COc2ccccc2F)s1)Nc1ccccc1F	0	-7	5	13	-12	nt	nt
SMILES	UPR CHOP act	ABHD5-PLIN5 inh	XBP1 UPR activ	Mdm2 MdmX PPI	Granule exo inh	Mdm2 MdmX conf	FLuc counter
COc1ccccc1-c1coc2c(CN3CCCCC3C)c(O)ccc2c1=O (centres undefined)	1	-2	-4	0	5	nt	nt
COc1cc(/C=C2\N=C(c3ccccc3)NNC2=O)cc(OC)c1OC	-1	-4	12	61*	52	54*	64*
O=C(CC1=NC2(CCCC2)Cc2ccccc21)N1CCOCC1	-1	-12	3	0	39	nt	nt
COC(=O)c1c(C)[nH]c(C(=O)CN(C)CC(=O)Nc2cccc(F)c2)c1C	-2	-5	-1	3	-2	nt	nt
COc1cc(/C=C2\SC(N)=NC2=O)cc(Cl)c1O	1	-1	-6	9	-4	nt	nt
O=C(NCCc1ccccc1)C(c1cccs1)N(C(=O)CCl)c1ccc(Cl)cc1 (centres undefined)	-1	22	-7	99*	-20	100*	52*
CC(C)c1ccc(OCC(O)CNC(C)c2ccccc2)cc1 (centres undefined)	7	-11	-6	52*	43	23	nt
COc1cc(C=C(C(C)=O)C(C)=O)ccc1O	0	11	-1	2	1	nt	nt
CCN1CCN(Cc2ccc(NC(=O)c3cc(NC(=O)c4nccnc4N)cc(OC)c3)cc2C(F)(F)F)CC1	0	13	3	37	3	nt	nt
COc1ccccc1OCC(O)Cn1c(=N)n(CCN2CCCCC2)c2ccccc21 (centres undefined)	1	0	-1	56*	-4	46*	74*
Nc1ncc(-c2ccccc2)c(-c2ccc(O)cc2O)n1	-2	6	1	61*	14	31	nt
S=C(NCc1ccccc1)Nc1nccs1	0	-2	0	7	-8	nt	nt
N#C/C(=C(\O)Cc1ccccc1)c1nc2ccccc2[nH]1	1	2	1	55*	1	10	nt
COc1ccc(/C=N/Nc2nonc2N)cc1	3	3	5	-8	-2	nt	nt
